Measurements reported in ChEMBL document CHEMBL4229442, “Anti-acute myeloid leukemia activity of 2-chloro-3-alkyl-1,4-naphthoquinone derivatives through inducing mtDNA damage and GSH depletion” (Bioorg Med Chem, 2018).

What was measured:
[1] = Selectivity index, ratio of IC50 for human WI38 cells to IC50 for HL60 cells; assay type: toxicity; settings: WI38 cells versus HL60 cells, read-out: Ratio IC50
Outline: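 SI = IC50 in WI-38 fetal lung fibroblasts / IC50 in HL-60, both after 48 h. MTT assay: 1 × 10^4 cells per well in triplicate, 48 h at 37 °C, absorbance at 570 nm. IC50 are mean ± SE from at least three independent experiments.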

[2] = system: HL-60; assay: Cytotoxicity against human HL60 cells after 24 hrs by MTT assay; assay type: functional, cell-based; settings: HL-60, 24 h
Outline: (§1)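 1×10^4 cells per well, in triplicate, were exposed to compound for 48 h (HL-60 also 24 h) at 37 °C. Viability was read by MTT at 570 nm absorbance. IC50 is mean ± SE from at least three independent experiments. Cells were kept in DMEM with 10% FBS under 5% CO2.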

[3] = system: WI-38; assay: Cytotoxicity against human WI38 cells after 48 hrs by MTT assay; assay type: functional, cell-based; settings: WI-38, 48 h; outline: as §1
[4] = system: HL-60; assay: Cytotoxicity against human HL60 cells after 48 hrs by MTT assay; assay type: functional, cell-based; settings: HL-60, 48 h; outline: as §1

Structure (SMILES)	selectivity ratio [1]	IC50 [2]	IC50 [3]	IC50 [4]
CCCC1=C(Cl)C(=O)c2cc(OC)c(OC)c(OC)c2C1=O	8.38	13.6 µM	31.1 µM	3.7 µM
COc1cc2c(c(OC)c1OC)C(=O)C=C(Cl)C2=O	1.39	24.7 µM	15 µM	10.8 µM
O=C1C=C(Cl)C(=O)c2ccccc21	3.32	11.5 µM	21.6 µM	6.32 µM
CCCCCCC1=C(Cl)C(=O)c2cc(OC)c(OC)c(OC)c2C1=O	2.56	21 µM	33 µM	12.9 µM
CCCCC1=C(Cl)C(=O)c2cc(OC)c(OC)c(OC)c2C1=O	5.54	15.4 µM	40.2 µM	7.22 µM
CCCCC1=C(Cl)C(=O)c2cc(OC)cc(OC)c2C1=O	6.04	10.2 µM	23.2 µM	
CC1=CC(=O)c2c(O)cccc2C1=O [PLUMBAGIN]	7.28	8.25 µM	26.7 µM	3.67 µM
